Results from ChEMBL document CHEMBL5712088, “Pharmacological inhibition of G9a/GLP restores cognition and reduces oxidative stress, neuroinflammation and β-Amyloid plaques in an early-onset Alzheimer's disease mouse model” (2019).
The source made the active and inactive calls. The calls are words filed in the database; no cut-off is given here.

Experiments:
Mus musculus [1] = experiment: Neuroprotective activity in 5XFAD mouse assessed as increase in NRF2 protein level at 5 mg/kg/day, po for 4 weeks by Western blot analysis; format: functional, organism-based
Procedure, shortened: (§1)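 Hippocampal lysates, with protease and phosphatase inhibitors, from 8-month-old male 5XFAD mice after 4 weeks at 5 mg/kg/day in drinking water. 15 μg protein resolved on 8-12% SDS-PAGE and blotted to PVDF. Blocked 1 h, primary antibody overnight at 4°C, HRP secondary, ECL detection. Values expressed as % of Wt control. n = 4 per group.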

Mus musculus [2] = experiment: Antialzheimer activity in 5XFAD mouse model assessed as reduction of 5-mC global level in DNA at 5 mg/kg/day, po for 4 weeks; format: functional, organism-based
Procedure, shortened: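 8-month-old male 5XFAD mice dosed 5 mg/kg/day via drinking water (1,8% hydroxypropyl-β-cyclodextrin vehicle), 4 weeks. Hippocampal DNA assayed for global 5-mC or 5-hmC by antibody-based ELISA-like colorimetric kit, absorbance 450 nm. Quantified against a standard curve of five control DNA dilutions (0.5–10 ng). n = 4 per group.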

Mus musculus [3] = experiment: Neuroprotective activity in 5XFAD mouse model assessed as reduced cognitive deficit in long term memory at 5 mg/kg/day, po for 4 weeks by novel object recognition test; format: functional, organism-based
Procedure, shortened: (§2)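 8-month-old male 5XFAD mice after 4 weeks of 5 mg/kg/day in drinking water. Two-arm 90° maze, habituated 10 min/day for 3 days. 10 min acquisition with two identical objects, then one object replaced after 2 h (short-term) or 24 h (long-term). DI = (TN−TO)/(TN+TO), exploration ≤2 cm. Objects counterbalanced.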

Mus musculus [4] = experiment: Neuroprotective activity in 5XFAD mouse assessed as increase in BDNF protein level at 5 mg/kg/day, po for 4 weeks by Western blot analysis; format: functional, organism-based; procedure, shortened: as §1
Mus musculus [5] = experiment: Antioxidant activity in 5XFAD mouse hippocampus assessed as decrease in ROS level at 5 mg/kg/day, po for 4 weeks; format: functional, organism-based
Procedure, shortened: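 Hippocampal homogenates from 8-month-old male 5XFAD mice after 4 weeks of 5 mg/kg/day in drinking water (cyclodextrin vehicle). H2O2 concentration measured with a hydrogen peroxide assay kit as an oxidative stress index. n = 3 per group, mean ± SEM.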

Mus musculus [6] = experiment: Neuroprotective activity in 5XFAD mouse assessed as defecations at 5 mg/kg/day, po for 4 weeks by open field test (reference value: 0.80+/-0.20 No_Unit); format: functional
Mus musculus [7] = experiment: Neuroprotective activity in 5XFAD mouse model assessed as reduced cognitive deficit in short term memory at 5 mg/kg/day, po for 4 weeks by novel object recognition test; format: functional, organism-based; procedure, shortened: as §2
Mus musculus [8] = experiment: Anti-neuro inflammatory activity in 5XFAD mouse assessed as reduction in TNF-alpha mRNA expression at 5 mg/kg/day, po for 4 weeks by RT-PCR analysis; format: functional, organism-based
Procedure, shortened: (§3)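 Male 5XFAD mice, 8 months old, given 5 mg/kg/day in drinking water with 1,8% 2-hydroxypropyl-β-cyclodextrin for 4 weeks. Hippocampus collected one day after behavioural testing. Trizol RNA, 2 μg reverse-transcribed, TaqMan qPCR with 18 ng cDNA per reaction. ΔΔCt normalized to housekeeping gene. n = 4-6 (Hmox1: 3-6) per group. One-way ANOVA with Dunnett.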

Mus musculus [9] = experiment: Neuroprotective activity in 5XFAD mouse assessed as reduction in GFAP protein level by measuring fluorescence intensity at 5 mg/kg/day, po for 4 weeks by immunostaining analysis; format: functional, organism-based
Mus musculus [10] = experiment: Antialzheimer activity in 5XFAD mouse model assessed as increase in 5-hmC global level in DNA at 5 mg/kg/day, po for 4 weeks
Mus musculus [11] = experiment: Neuroprotective activity in 5XFAD mouse assessed as Vgf gene expression at 5 mg/kg/day, po for 4 weeks by RT-PCR analysis; format: functional, organism-based; procedure, shortened: as §3
Mus musculus [12] = experiment: Neuroprotective activity in 5XFAD mouse assessed as distance in zone-center at 5 mg/kg/day, po for 4 weeks by open field test (reference value: 87.64+/-8.21 cm); format: functional
Mus musculus [13] = experiment: Neuroprotective activity in 5XFAD mouse assessed as no change in IBA1 protein level at 5 mg/kg/day, po for 4 weeks by immunostaining analysis; format: functional, organism-based
Mus musculus [14] = experiment: Neuroprotective activity in 5XFAD mouse assessed as increase in grooming at 5 mg/kg/day, po for 4 weeks by open field test (reference value: 1.2+/-0.25); format: functional
Mus musculus [15] = experiment: Neuroprotective activity in 5XFAD mouse assessed as increase in postsynaptic density protein 95 level at 5 mg/kg/day, po for 4 weeks by Western blot analysis; format: functional, organism-based; procedure, shortened: as §1
Mus musculus [16] = experiment: Neuroprotective activity in 5XFAD mouse assessed as increase in SOD1 protein level at 5 mg/kg/day, po for 4 weeks by Western blot analysis; format: functional, organism-based; procedure, shortened: as §1
Mus musculus [17] = experiment: Anti-neuro inflammatory activity in 5XFAD mouse assessed as reduction in Il-6 mRNA expression at 5 mg/kg/day, po for 4 weeks by RT-PCR analysis; format: functional, organism-based; procedure, shortened: as §3
Mus musculus [18] = experiment: Neuroprotective activity in 5XFAD mouse assessed as Ngf gene expression at 5 mg/kg/day, po for 4 weeks by RT-PCR analysis; format: functional, organism-based; procedure, shortened: as §3
Mus musculus [19] = experiment: Neuroprotective activity in 5XFAD mouse assessed as increase in Hmox1 gene expression level at 5 mg/kg/day, po for 4 weeks by RT-PCR analysis; format: functional, organism-based; procedure, shortened: as §3
Mus musculus [20] = experiment: Neuroprotective activity in 5XFAD mouse assessed as reduction in H3K9me2 level at 5 mg/kg/day, po for 4 weeks by Western blot analysis; format: functional, organism-based; procedure, shortened: as §1
Mus musculus [21] = experiment: Neuroprotective activity in 5XFAD mouse assessed as restoration of locomotor activity at 5 mg/kg/day, po for 4 weeks by open field test (reference value: 1672.36+/-68.84 cm); format: functional
Mus musculus [22] = experiment: Neuroprotective activity in 5XFAD mouse assessed as increase in GPX1 protein level at 5 mg/kg/day, po for 4 weeks by Western blot analysis; format: functional, organism-based; procedure, shortened: as §1
Mus musculus [23] = experiment: Neuroprotective activity in 5XFAD mouse assessed as number of beta-amyloid plaques at 5 mg/kg/day, po for 4 weeks relative to control; format: functional
Procedure, shortened: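 Male 5XFAD mice, 8 months old, received 5 mg/kg/day in drinking water for 4 weeks. 30 μm brain sections rehydrated in PBS, then stained with 0.3% Thioflavin-S for 20 min at room temperature in the dark.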

Mus musculus [24] = experiment: Neuroprotective activity in 5XFAD mouse assessed as increase in synaptophysin protein level at 5 mg/kg/day, po for 4 weeks by Western blot analysis; format: functional, organism-based; procedure, shortened: as §1
Mus musculus [25] = experiment: Anti-neuro inflammatory activity in 5XFAD mouse assessed as Cxcl10 mRNA expression at 5 mg/kg/day, po for 4 weeks by RT-PCR analysis; format: functional, organism-based; procedure, shortened: as §3
Mus musculus [26] = experiment: Neuroprotective activity in 5XFAD mouse assessed as no change in Mcp1 mRNA expression at 5 mg/kg/day, po for 4 weeks by RT-PCR analysis; format: functional, organism-based; procedure, shortened: as §3
Mus musculus [27] = experiment: Neuroprotective activity in 5XFAD mouse assessed as distance in zone-periphery at 5 mg/kg/day, po for 4 weeks by open field test (reference value: 1450.05+/-133.56 cm); format: functional
Mus musculus [28] = experiment: Neuroprotective activity in cognitive impairment of 5XFAD mouse model assessed as increase in discrimination index at 5 mg/kg/day, po for 4 weeks by novel object location test; format: functional, organism-based
Procedure, shortened: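 Object location task in 8-month-old male 5XFAD mice after 4 weeks of 5 mg/kg/day in drinking water. Sessions video-recorded from above. Time sniffing the relocated object (TN) versus the object in the familiar location (TO) was scored. DI = (TN-TO)/(TN+TO).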

Mus musculus [29] = experiment: Neuroprotective activity in 5XFAD mouse assessed as urinations at 5 mg/kg/day, po for 4 weeks by open field test (reference value: 0); format: functional
Mus musculus [30] = experiment: Neuroprotective activity in 5XFAD mouse assessed as increase in vertical activity by measuring number of rearings at 5 mg/kg/day, po for 4 weeks by open field test (reference value: 9.9+/-0.66); format: functional

COc1cc2c(NC3CCN(C(C)C)CC3)nc(N3CCC(F)(F)CC3)nc2cc1OCCCN1CCCC1
Activity (Mus musculus [1]): Active | Activity (Mus musculus [2]): Active | Activity (Mus musculus [3]): Active | Activity (Mus musculus [4]): Active | Activity (Mus musculus [5]): Active | Activity (Mus musculus [6]): 0.86 | Activity (Mus musculus [7]): Active | Activity (Mus musculus [8]): Active | Activity (Mus musculus [9]): Active | Activity (Mus musculus [10]): Active | Activity (Mus musculus [11]): Active | Activity (Mus musculus [12]): 92.74 cm | Activity (Mus musculus [13]): inactive | Activity (Mus musculus [14]): 3.71 | Activity (Mus musculus [15]): Active | Activity (Mus musculus [16]): Active | Activity (Mus musculus [17]): Active | Activity (Mus musculus [18]): Active | Activity (Mus musculus [19]): Active | Activity (Mus musculus [20]): Active | Activity (Mus musculus [21]): 2030.46 cm | Activity (Mus musculus [22]): Active | Activity (Mus musculus [23]): 45% | Activity (Mus musculus [24]): Active | Activity (Mus musculus [25]): inactive | Activity (Mus musculus [26]): inactive | Activity (Mus musculus [27]): 1623.83 cm | Activity (Mus musculus [28]): Active | Activity (Mus musculus [29]): 0 | Activity (Mus musculus [30]): 14.29
